In ChEMBL document CHEMBL4049415, “Kinetin Riboside and Its ProTides Activate the Parkinson's Disease Associated PTEN-Induced Putative Kinase 1 (PINK1) Independent of Mitochondrial Depolarization” (J Med Chem, 2017):
Calls of active or inactive are those of the source. The calls are words filed in the database; no cut-off is given here.

Experiments:
[1] = target: Serine/threonine-protein kinase PINK1, mitochondrial (Homo sapiens) (UniProt Q9BXM7); assay: Activation of FLAG tagged PINK1 (unknown origin) expressed in Flp-In TRex HEK293 cells co-expressing wild-type Parkin assessed as Parkin Ser65 phosphorylation at 50 uM after 24 hrs in absence of CCCP by immunoblotting analysis; type: cell-based
[2] = target: T1, cathepsin A (lysosomal protective protein) (Homo sapiens, UniProt P10619); assay: (§1) Stability in pH 7.4 trizma buffer assessed as cathepsin A (unknown origin)-mediated compound hydrolysis by measuring parent compound remaining at 5.0 mg measured after 12 hrs by 31P-NMR spectroscopic analysis; type: ADME; conditions: cathepsin A in trizma buffer, pH 7.4, read-out: Stability
T1 sequence (P10619 whole entry): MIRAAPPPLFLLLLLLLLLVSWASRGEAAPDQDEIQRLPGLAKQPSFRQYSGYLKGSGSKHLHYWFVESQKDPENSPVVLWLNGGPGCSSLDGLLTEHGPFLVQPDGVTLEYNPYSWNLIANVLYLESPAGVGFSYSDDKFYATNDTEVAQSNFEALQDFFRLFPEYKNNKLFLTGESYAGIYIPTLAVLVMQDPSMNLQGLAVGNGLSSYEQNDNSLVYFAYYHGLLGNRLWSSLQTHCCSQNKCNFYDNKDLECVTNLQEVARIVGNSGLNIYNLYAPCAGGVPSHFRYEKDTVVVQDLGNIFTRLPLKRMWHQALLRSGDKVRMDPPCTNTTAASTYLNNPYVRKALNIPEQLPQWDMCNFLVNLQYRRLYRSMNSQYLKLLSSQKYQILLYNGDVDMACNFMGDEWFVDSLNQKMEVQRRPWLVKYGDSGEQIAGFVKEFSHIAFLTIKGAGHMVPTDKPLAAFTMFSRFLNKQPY

[3] = target: Serine/threonine-protein kinase PINK1, mitochondrial (Homo sapiens) (UniProt Q9BXM7); assay: Activation of FLAG tagged PINK1 (unknown origin) expressed in Flp-In TRex HEK293 cells co-expressed with Parkin S65A mutant assessed as Parkin phosphorylation at 50 uM in absence of CCCP by immunoblotting analysis; type: cell-based
[4] = target: Serine/threonine-protein kinase PINK1, mitochondrial (Homo sapiens) (UniProt Q9BXM7); assay: Activation of FLAG tagged PINK1 (unknown origin) expressed in Flp-In TRex HEK293 cells co-expressing wild-type Parkin assessed as Parkin Ser65 phosphorylation at 50 uM in absence of CCCP by immunoblotting analysis; type: cell-based; conditions: TDE = time-dependent effect
[5] = target: Serine/threonine-protein kinase PINK1, mitochondrial (Homo sapiens) (UniProt Q9BXM7); assay: Activation of FLAG tagged PINK1 (unknown origin) expressed in Flp-In TRex HEK293 cells co-expressed with wild-type Parkin assessed as Parkin Ser65 phosphorylation at 10 uM by immunoblotting analysis; type: cell-based; conditions: TDE = time-dependent effect
[6] = Chemical stability of compound in pH 1 buffer at 5.0 mg measured at every 20 mins over 12 hrs by 31P-NMR spectroscopic analysis; type: physicochemical; conditions: pH 1, 12 h
Method in brief: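 Acid stability: 5 mg in methanol-d4 mixed with pH 1 buffer (equal parts 0.2 M HCl and 0.2 M KCl). 31P NMR at 37 °C, spectra every 20 min over 12 h; persistence of parent phosphorus peaks followed.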

[7] = target: T2, Lysosomal protective protein (Homo sapiens, UniProt P10619); assay: as §1; type: ADME; conditions: in vivo, pH 7.4, 12 h
T2 sequence (P10619 whole entry): T1 sequence (P10619 whole entry)

Serum [8] = assay: Metabolic stability of compound in human serum at 5.0 mg measured at even intervals over 11 hrs by 31P-NMR spectroscopic analysis; type: ADME, cell-free
Method in brief: (§2)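 Serum stability: 5.0 mg in DMSO-d6 and D2O, thawed human or mouse serum added in the NMR tube. 31P NMR at 37 °C, spectra immediately, at 30 min, then at even intervals over 11 h. Controls were compound without serum, and serum without compound.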

[9] = target: T2, Lysosomal protective protein; assay: Stability in pH 7.4 trizma buffer assessed as cathepsin A (unknown origin)-mediated compound hydrolysis at 5.0 mg measured after 15 mins by 31P-NMR spectroscopic analysis; type: ADME; conditions: pH 7.4, 0.25 h
[10] = target: T2, Lysosomal protective protein; assay: Prodrug activation in pH 7.4 trizma buffer assessed as cathepsin A (unknown origin)-mediated kinetin riboside monophosphate metabolite formation at 5.0 mg measured after 48 hrs by 31P-NMR spectroscopic analysis; type: ADME; conditions: pH 7.4, 48 h
Serum [11] = assay: Metabolic stability of the compound in mouse serum at 5.0 mg measured at even intervals over 11 hrs by 31P-NMR spectroscopic analysis; type: ADME, cell-free; method in brief: as §2
[12] = target: T2, Lysosomal protective protein; assay: Drug metabolism in pH 7.4 trizma buffer assessed as cathepsin A (unknown origin)-mediated (S)-2-((((2R,3S,4R,5R)-5-(6-(furan-2-ylmethylamino)-9H-purin-9-yl)-3,4-dihydroxytetrahydrofuran-2-yl)methoxy)oxidophosphorylamino)propanoate formation at 5.0 mg measured after 2 to 12 hrs by 31P-NMR spectroscopic analysis; type: ADME
[13] = target: T2, Lysosomal protective protein; assay: Drug level in pH 7.4 trizma buffer treated with phenyl(Isopropoxy-L-alaninyl) kinetin riboside phosphoramidate assessed as cathepsin A (unknown origin)-mediated metabolite formation at 5.0 mg measured after 2 to 12 hrs by 31P-NMR spectroscopic analysis; type: ADME

Chain of Serine/threonine-protein kinase PINK1, mitochondrial (Homo sapiens) (Q9BXM7 whole entry): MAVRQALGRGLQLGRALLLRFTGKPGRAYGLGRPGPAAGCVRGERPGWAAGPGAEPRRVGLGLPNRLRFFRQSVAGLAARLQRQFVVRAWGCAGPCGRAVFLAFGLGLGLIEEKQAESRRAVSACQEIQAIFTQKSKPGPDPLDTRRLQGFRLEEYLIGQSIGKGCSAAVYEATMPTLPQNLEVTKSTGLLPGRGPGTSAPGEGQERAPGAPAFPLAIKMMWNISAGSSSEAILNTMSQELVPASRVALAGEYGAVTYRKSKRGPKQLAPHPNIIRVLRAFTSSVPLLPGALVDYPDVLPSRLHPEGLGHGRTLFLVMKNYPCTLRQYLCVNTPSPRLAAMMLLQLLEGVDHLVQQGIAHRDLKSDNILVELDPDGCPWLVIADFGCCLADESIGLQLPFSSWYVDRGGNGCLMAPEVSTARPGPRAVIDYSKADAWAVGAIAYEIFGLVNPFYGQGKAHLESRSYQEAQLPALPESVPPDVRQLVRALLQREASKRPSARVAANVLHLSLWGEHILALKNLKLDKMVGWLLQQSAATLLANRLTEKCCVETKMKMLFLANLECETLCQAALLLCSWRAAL

## COC(=O)[C@H](C)NP(=O)(OC[C@H]1O[C@@H](n2cnc3c(NCc4ccco4)ncnc32)[C@H](O)[C@@H]1O)Oc1ccccc1 (stereo partly drawn)
[1]
  Activity: Active

## OC[C@H]1O[C@@H](n2cnc3c(NCc4ccco4)ncnc32)[C@H](O)[C@@H]1O
[1]
  Activity: Active

## C[C@H](NP(=O)(OC[C@H]1O[C@@H](n2cnc3c(NCc4ccco4)ncnc32)[C@H](O)[C@@H]1O)Oc1ccccc1)C(=O)OC(C)(C)C (stereo partly drawn)
[2]
  remaining at 12 h: 50%
[1]
  Activity: inactive

## C[C@H](NP(=O)(OC[C@H]1O[C@@H](n2cnc3c(NCc4ccco4)ncnc32)[C@H](O)[C@@H]1O)Oc1ccccc1)C(=O)OCc1ccccc1 (stereo partly drawn)
[3]
  Activity: inactive
[1]
  Activity: Active
[4]
  Activity: Tde

## c1coc(CNc2ncnc3[nH]cnc23)c1
[1]
  Activity: inactive

## N#CC(C#N)=NNc1cccc(Cl)c1
[5]
  Activity: Tde

## CC(C)OC(=O)[C@H](C)NP(=O)(OC[C@H]1O[C@@H](n2cnc3c(NCc4ccco4)ncnc32)[C@H](O)[C@@H]1O)Oc1ccccc1 (stereo partly drawn)
[6]
  Stability: Stable
[7]
  Stability: Unstable
[1]
  Activity: Active
Serum [8]
  Stability: Stable
[9]
  Stability: Stable
[10]
  Drug metabolism: Metabolite_Detected
Serum [11]
  Stability: Stable
[12]
  Drug metabolism: Metabolite_Detected

## C[C@H](NP(=O)(O)OC[C@H]1O[C@@H](n2cnc3c(NCc4ccco4)ncnc32)[C@H](O)[C@@H]1O)C(=O)O
[13]
  Drug metabolism: Metabolite_Detected
